Measured values taken from publication PMC10114714 (ACS Bio & Med Chem Au, 2021).
Entries after “also recorded” stand apart in the source; their conditions may differ.

Key:
human mGlu5 [1] = target: T1, human mGlu5 (Homo sapiens, UniProt P41594); assay: Calcium fluorescence triple-add assay, mGlu5 PAM mode; type: cell-based
[2] = Plasma protein binding, human; type: in vitro ADME; details: pH 7.4
mGlu1–4,7,8 = assay: Functional selectivity over the other mGlu receptors; type: cell-based
[3] = Brain homogenate binding, rat; type: in vitro ADME; details: pH 7.4, Rat fu,b
[4] = Intrinsic clearance in liver microsomes, rat; type: in vitro ADME; details: pH 7.4
[5] = Rat IV plasma/brain level; type: in vivo; details: male, Sprague-Dawley, brain and plasma, 0.2 mg/kg
rat mGlu5 = rat mGlu5 (Rattus norvegicus, UniProt P31424); assay: [3H]methoxyPEPy radioligand competition binding; details: for displacement of [3H]methoxyPEPy radioligand binding: concentrations up to 100 μM, in words
[6] = tested on: amphetamine-induced hyperlocomotion; assay: Reversal of amphetamine-induced hyperlocomotion; type: in vivo; details: rat
Method in brief: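 Male Sprague–Dawley rats, n = 7-8 per group. Test compound is given i.p. at 30 or 60 mg/kg in 10% Tween 80 in H2O, 30 min before amphetamine at 0.75 mg/kg s.c. Locomotion is compared with a vehicle/amphetamine control group.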

[7] = Intrinsic clearance in liver microsomes, human; type: in vitro ADME; details: pH 7.4
[8] = Plasma protein binding, rat; type: in vitro ADME; details: pH 7.4
[9] = Rat IV and PO pharmacokinetics; type: in vivo
Method in brief: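 Plasma pharmacokinetics with IV dosing at 0.20 mg/kg and PO dosing at 10 mg/kg. Read-outs are Cmax, tmax, AUCinf, t1/2 and oral bioavailability F.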

human mGlu5 [10] = target: T1, human mGlu5; assay: cell-based
[11] = Intrinsic clearance in liver microsomes, mouse; type: in vitro ADME; details: pH 7.4
marble burying = assay: Marble burying assay; type: in vivo, mouse; details: male CD-1 mice, 30 mg/kg i.p., in words
[12] = Mouse IV and PO pharmacokinetics; type: in vivo
[13] = Plasma protein binding, mouse; type: in vitro ADME; details: pH 7.4
[14] = male, Sprague-Dawley, plasma, iv, 0.2 mg/kg
[15] = male, Sprague-Dawley, plasma, po, 10 mg/kg

T1 sequence (P41594 21-1212): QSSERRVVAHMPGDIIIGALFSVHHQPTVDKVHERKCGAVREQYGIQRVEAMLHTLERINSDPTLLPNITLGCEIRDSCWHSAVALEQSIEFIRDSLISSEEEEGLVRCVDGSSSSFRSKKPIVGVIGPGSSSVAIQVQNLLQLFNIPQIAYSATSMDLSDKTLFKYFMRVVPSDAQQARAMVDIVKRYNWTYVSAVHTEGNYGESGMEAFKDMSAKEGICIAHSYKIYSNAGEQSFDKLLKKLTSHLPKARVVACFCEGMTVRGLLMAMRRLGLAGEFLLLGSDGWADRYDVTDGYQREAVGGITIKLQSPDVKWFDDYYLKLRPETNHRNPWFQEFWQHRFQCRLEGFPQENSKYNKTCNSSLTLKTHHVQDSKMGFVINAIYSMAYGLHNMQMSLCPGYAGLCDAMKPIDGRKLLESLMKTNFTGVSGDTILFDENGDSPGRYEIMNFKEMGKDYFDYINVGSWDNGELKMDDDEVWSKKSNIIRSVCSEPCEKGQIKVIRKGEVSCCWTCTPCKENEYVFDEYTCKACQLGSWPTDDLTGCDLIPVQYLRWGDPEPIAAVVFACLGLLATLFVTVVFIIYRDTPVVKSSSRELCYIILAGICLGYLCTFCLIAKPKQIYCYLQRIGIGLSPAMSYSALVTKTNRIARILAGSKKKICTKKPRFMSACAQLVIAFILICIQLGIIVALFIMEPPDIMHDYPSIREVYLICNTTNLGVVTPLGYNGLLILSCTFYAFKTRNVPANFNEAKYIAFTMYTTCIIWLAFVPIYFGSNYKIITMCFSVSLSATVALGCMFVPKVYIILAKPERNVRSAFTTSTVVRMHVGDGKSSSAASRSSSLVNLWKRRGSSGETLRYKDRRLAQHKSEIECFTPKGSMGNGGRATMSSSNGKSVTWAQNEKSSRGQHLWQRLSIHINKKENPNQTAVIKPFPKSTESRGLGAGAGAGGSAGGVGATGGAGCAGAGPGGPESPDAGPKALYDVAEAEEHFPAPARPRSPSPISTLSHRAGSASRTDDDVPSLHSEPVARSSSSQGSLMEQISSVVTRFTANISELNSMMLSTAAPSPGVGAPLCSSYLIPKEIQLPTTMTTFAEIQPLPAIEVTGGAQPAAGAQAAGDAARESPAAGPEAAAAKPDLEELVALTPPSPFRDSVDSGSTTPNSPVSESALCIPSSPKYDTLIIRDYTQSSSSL
Sequence of rat mGlu5 (P31424 21-1203): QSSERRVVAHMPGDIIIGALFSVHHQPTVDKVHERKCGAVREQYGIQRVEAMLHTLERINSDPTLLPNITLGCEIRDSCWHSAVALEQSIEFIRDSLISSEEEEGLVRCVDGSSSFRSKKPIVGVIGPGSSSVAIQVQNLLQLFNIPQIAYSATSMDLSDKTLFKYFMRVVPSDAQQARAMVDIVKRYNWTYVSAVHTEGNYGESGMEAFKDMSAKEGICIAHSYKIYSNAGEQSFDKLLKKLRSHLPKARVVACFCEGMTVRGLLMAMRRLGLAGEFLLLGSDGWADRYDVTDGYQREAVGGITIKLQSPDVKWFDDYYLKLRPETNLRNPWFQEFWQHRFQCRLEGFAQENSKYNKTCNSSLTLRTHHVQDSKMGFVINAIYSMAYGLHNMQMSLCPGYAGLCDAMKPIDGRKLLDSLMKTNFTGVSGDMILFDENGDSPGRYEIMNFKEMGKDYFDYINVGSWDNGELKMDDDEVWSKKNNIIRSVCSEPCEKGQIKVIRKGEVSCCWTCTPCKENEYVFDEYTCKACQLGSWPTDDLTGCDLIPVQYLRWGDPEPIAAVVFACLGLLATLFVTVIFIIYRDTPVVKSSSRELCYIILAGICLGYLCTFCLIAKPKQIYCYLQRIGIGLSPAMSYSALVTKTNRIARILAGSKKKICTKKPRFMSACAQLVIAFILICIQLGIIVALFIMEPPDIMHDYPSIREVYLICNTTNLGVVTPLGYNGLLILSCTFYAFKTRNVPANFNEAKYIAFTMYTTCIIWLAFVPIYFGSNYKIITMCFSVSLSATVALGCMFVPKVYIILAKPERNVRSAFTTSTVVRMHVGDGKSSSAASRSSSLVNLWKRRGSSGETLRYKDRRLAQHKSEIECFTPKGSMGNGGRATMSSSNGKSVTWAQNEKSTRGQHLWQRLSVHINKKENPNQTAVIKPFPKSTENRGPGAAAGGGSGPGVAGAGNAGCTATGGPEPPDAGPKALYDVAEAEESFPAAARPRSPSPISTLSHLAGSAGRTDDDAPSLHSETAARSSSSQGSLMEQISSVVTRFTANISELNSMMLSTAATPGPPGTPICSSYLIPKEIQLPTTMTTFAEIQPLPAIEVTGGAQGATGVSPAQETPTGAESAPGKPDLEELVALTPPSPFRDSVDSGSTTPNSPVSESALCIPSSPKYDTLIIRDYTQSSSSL

## Cc1ccc(Oc2cc(C(=O)NCc3ccc(F)cn3)nc3ccsc23)cn1 [Compound 17a, N-((5-Fluoropyridin-2-yl)methyl)-7-((6-methylpyridin-3-yl)oxy)thieno[3,2-b]pyridine-5-carboxamide]
Human mGlu5 [1]; hmGlu5 EC50 (μM), Table 2
  EC50: 0.52 µM
Human mGlu5 [1]; mGlu5 PAM EC50
  fold improvement in potency in comparison to hit compound 12: 5 fold
[2]
  fraction unbound at 6 h, 5 µM: 0.056
mGlu1–4,7,8
  functional activity at mGlu1–4,7,8: > 30 µM
[3]
  fraction unbound at 6 h, 1 µM: 0.03
[4]
  CLint scaled at 1 µM: 152 mL/min/kg
[5]
  Kp at 0.25 h: 0.83
  Kp uu at 0.25 h: 0.52
Rat mGlu5
  Ki: > 10000 nM
  displacement of [3H]methoxyPEPy radioligand binding: weak binding
[6]; 60 mg/kg i.p., 30 min prior to 0.75 mg/kg s.c. amphetamine
  reversal of AHL: ~30%
[6]; 30 or 60 mg/kg i.p., in words
  reversal of amphetamine-induced hyperlocomotion: reversed amphetamine-induced hyperlocomotion; also recorded: Dose-dependent reversal
[7]
  CLint scaled at 1 µM: 173 mL/min/kg
[8]
  fraction unbound at 6 h, 5 µM: 0.048
[9]; PO 10 mg/kg, 10 mg/kg
  F (%): 8.22%
[9]; [14]
  Vd: 2.2 L/kg
  clearance: 36.9 mL/min/kg
  half-life: 82.2 min
[9]; [15]
  AUC(0-inf): 371 ng·h/mL
  Cmax: 152 ng/mL
  Tmax: 30 min

## Cc1ccc(Oc2ccnc(C(=O)NCc3ccc(F)cn3)c2)cn1 [Compound 21d]
Human mGlu5 [1]; in words
  mGlu5 PAM activity: complete loss of activity

## Cc1ccc(Nc2cc(C(=O)NCc3ccc(F)cn3)nc3ccsc23)cn1 [Compound 26]
Human mGlu5 [10]
  IC50: > 30000 nM

## Cc1ccc(Cc2cc(C(=O)NCc3ccc(F)cn3)nc3ccsc23)cn1 [Compound 27]
Human mGlu5 [10]
  IC50: > 30000 nM

## Cc1cncc(Oc2cc(C(=O)NCc3ccc(F)cn3)nc3ccsc23)c1 [Compound 28a]
Human mGlu5 [10]
  IC50: 260 nM

## Cc1ccncc1Oc1cc(C(=O)NCc2ccc(F)cn2)nc2ccsc12 [Compound 28b]
Human mGlu5 [10]
  IC50: 203 nM

## Cc1ncccc1Oc1cc(C(=O)NCc2ccc(F)cn2)nc2ccsc12 [Compound 28c]
Human mGlu5 [10]
  IC50: > 30000 nM

## O=C(NCc1ccc(F)cn1)c1cc(Oc2cccnc2)c2sccc2n1 [Compound 28d, N-((5-fluoropyridin-2-yl)methyl)-7-(pyridin-3-yloxy)thieno[3,2-b]pyridine-5-carboxamide]
[2]
  fraction unbound at 6 h, 5 µM: 0.068
[11]
  CLint scaled at 1 µM: 970 mL/min/kg
Marble burying
  marble burying: anxiolytic activity; also recorded: significant reduction in marble burying; also recorded: Inhibition of marble burying
[12]; PO 10 mg/kg, in words
  drug in blood following PO administration: no measurable drug in blood
[12]; plasma, iv, 1 mg/kg
  Vd: 8.2 L/kg
  clearance: 141 mL/min/kg
  half-life: 41.4 min
mGlu1–4,7,8
  functional activity at mGlu1–4,7,8: > 30 µM
[3]
  fraction unbound at 6 h, 1 µM: 0.035
[4]
  CLint scaled at 1 µM: 314 mL/min/kg
Rat mGlu5
  Ki: 160 nM
  displacement of [3H]methoxyPEPy radioligand binding: full displacement of radioligand binding
[7]
  CLint scaled at 1 µM: 47 mL/min/kg
[8]
  fraction unbound at 6 h, 5 µM: 0.115
[13]
  fraction unbound at 6 h, 5 µM: 0.062

## Cc1ccc(Oc2cc(C(=O)NCc3ccc(F)cn3)nc3ccsc23)nc1 [Compound 28e]
Human mGlu5 [10]
  IC50: 1900 nM
